Test [1] has as its target Phosphatidylinositol 4,5-bisphosphate 3-kinase catalytic subunit alpha isoform (Homo sapiens, UniProt P42336). The test is described as follows: Inhibition of PI3K expressed in Escherichia coli by microtiter plate-based fluorescence polarization assay. In a few lines:
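Fluorescence polarization assay of PI3K activity with PIP2 substrate. Reactions contained 20 mM Hepes pH 7.5, 2 mM MgCl2, 0.05% CHAPS, 0.01% βME, 20 µM PIP2 and 25 µM ATP, and ran 15–30 min at room temperature. They were stopped with buffer holding 10 nM TAMRA-labeled probe and 40 nM GST-GRP1 (E. coli-expressed detector), then incubated 1–2 h before FP readout.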
On the technique in general: Polarisation of emitted light reports the rotation of a fluorescent probe.

In test [2] the test system is LNCaP. The test is described as follows: Growth inhibition of human LNCap cells. The format is functional, cell-based.
For test [3], the target named is Serine/threonine-protein kinase mTOR (Homo sapiens, UniProt P42345). The test is described as follows: Inhibition of mTOR.

Data on 35 compounds can be found in ChEMBL document CHEMBL1143164, “Synthesis and structure-activity relationships of ring-opened 17-hydroxywortmannins: potent phosphoinositide 3-kinase inhibitors with improved properties and anticancer efficacy” (J Med Chem, 2008).

In general, IC50 refers to the concentration at which inhibition is half-maximal. The low end stands for greater potency, the high end for weaker potency.

Each structure is given as a SMILES string.

Phosphatidylinositol 4,5-bisphosphate 3-kinase catalytic subunit alpha isoform, sequence (P42336 whole entry, canonical isoform): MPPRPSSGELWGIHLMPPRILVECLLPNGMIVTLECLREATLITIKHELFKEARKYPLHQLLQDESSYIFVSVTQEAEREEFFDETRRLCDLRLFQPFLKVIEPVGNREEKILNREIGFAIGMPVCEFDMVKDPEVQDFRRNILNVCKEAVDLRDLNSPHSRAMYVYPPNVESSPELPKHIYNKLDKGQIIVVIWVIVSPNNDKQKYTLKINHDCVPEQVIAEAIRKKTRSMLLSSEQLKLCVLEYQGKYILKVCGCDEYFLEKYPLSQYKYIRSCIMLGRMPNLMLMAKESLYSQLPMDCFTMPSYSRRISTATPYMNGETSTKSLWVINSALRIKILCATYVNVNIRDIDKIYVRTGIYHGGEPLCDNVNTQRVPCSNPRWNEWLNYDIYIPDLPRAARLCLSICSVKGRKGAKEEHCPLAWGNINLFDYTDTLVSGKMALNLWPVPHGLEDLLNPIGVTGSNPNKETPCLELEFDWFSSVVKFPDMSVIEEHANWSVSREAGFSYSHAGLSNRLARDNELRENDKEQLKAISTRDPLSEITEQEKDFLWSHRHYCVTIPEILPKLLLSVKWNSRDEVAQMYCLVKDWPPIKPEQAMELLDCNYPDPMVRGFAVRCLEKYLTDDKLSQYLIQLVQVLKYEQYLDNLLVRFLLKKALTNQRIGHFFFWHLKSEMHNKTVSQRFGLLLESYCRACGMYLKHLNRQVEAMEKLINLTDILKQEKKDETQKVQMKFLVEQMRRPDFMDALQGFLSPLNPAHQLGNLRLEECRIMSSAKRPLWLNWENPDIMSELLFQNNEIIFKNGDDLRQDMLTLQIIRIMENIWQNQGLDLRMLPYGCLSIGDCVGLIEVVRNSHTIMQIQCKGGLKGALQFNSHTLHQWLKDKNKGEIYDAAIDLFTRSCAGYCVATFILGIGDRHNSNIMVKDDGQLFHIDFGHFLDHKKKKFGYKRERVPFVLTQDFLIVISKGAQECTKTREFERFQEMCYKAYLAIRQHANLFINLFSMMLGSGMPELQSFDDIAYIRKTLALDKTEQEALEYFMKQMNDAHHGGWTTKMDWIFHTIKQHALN

Consider `CCN/C=C1/C(=O)O[C@H](COC)[C@@]2(C)C1=C(O)C(=O)C1=C2[C@H](OC(C)=O)C[C@]2(C)[C@@H](O)CC[C@@H]12`, for which the concentration for half-maximal inhibition (IC50) was > 10 µM in test [1], 7.07 µM in test [2] and > 20 µM in test [3].

On to `COC[C@H]1OC(=O)/C(=C/N(CCO)CCO)C2=C(O)C(=O)C3=C([C@H](OC(C)=O)C[C@]4(C)[C@@H](O)CC[C@@H]34)[C@]21C`, for which the IC50 in test [1] is 0.918 µM; in test [2], 0.131 µM; in test [3], > 18.7 µM.

For `COC[C@H]1OC(=O)/C(=C/NCCCN(C)C)C2=C(O)C(=O)C3=C([C@H](OC(C)=O)C[C@]4(C)[C@@H](O)CC[C@@H]34)[C@]21C`, the IC50 is > 10 µM in test [1], 2.02 µM in test [2] and > 20 µM in test [3].

`COC[C@H]1OC(=O)/C(=C/N2CCN(C3CCN(C)CC3)CC2)C2=C(O)C(=O)C3=C([C@H](OC(C)=O)C[C@]4(C)[C@@H](O)CC[C@@H]34)[C@]21C`: the IC50 came to 0.091 µM in test [1], 0.782 µM in test [2] and 0.961 µM in test [3].

Take `COC[C@H]1OC(=O)/C(=C/N(C)CC(O)CO)C2=C(O)C(=O)C3=C([C@H](OC(C)=O)C[C@]4(C)[C@@H](O)CC[C@@H]34)[C@]21C` (stereo not given in full): the half-inhibitory concentration (IC50) worked out at 0.199 µM in test [1], 0.168 µM in test [2] and 1.87 µM in test [3].

Regarding `COC[C@H]1OC(=O)/C(=C/N2CCN(CCN3CCOCC3)CC2)C2=C(O)C(=O)C3=C([C@H](OC(C)=O)C[C@]4(C)[C@@H](O)CC[C@@H]34)[C@]21C`, the 50% inhibitory concentration (IC50) in test [1] is 0.078 µM; in test [2], 0.794 µM; in test [3], 0.619 µM.

As to `CCN(/C=C1/C(=O)O[C@H](COC)[C@@]2(C)C1=C(O)C(=O)C1=C2[C@H](OC(C)=O)C[C@]2(C)[C@@H](O)CC[C@@H]12)CCN(CC)CC`, the 50% inhibitory concentration (IC50) in test [1] was found to be 0.024 µM; in test [2], 1.31 µM; in test [3], 1.48 µM.

As for `COC[C@H]1OC(=O)/C(=C/N2CCN(c3ccccc3)CC2)C2=C(O)C(=O)C3=C([C@H](OC(C)=O)C[C@]4(C)[C@@H](O)CC[C@@H]34)[C@]21C`, the IC50 in test [1] came out at 0.056 µM; in test [2], 0.953 µM; in test [3] it was 0.692 µM.

Take `COC[C@H]1OC(=O)/C(=C/N2CCN(CCCN3CCOCC3)CC2)C2=C(O)C(=O)C3=C([C@H](OC(C)=O)C[C@]4(C)[C@@H](O)CC[C@@H]34)[C@]21C`: the IC50 in test [1] worked out at 0.045 µM; in test [2], 0.637 µM; in test [3], 1.2 µM.

Turning to `COC[C@H]1OC(=O)/C(=C/N2CCC(C(=O)O)CC2)C2=C(O)C(=O)C3=C([C@H](OC(C)=O)C[C@]4(C)[C@@H](O)CC[C@@H]34)[C@]21C`, the half-inhibitory concentration (IC50) in test [1] was 0.033 µM; in test [2], 0.5 µM; in test [3], 0.822 µM.

On to `C=CCN(/C=C1/C(=O)O[C@H](COC)[C@@]2(C)C1=C(O)C(=O)C1=C2[C@H](OC(C)=O)C[C@]2(C)C(=O)CC[C@@H]12)CC=C` [SONOLISIB], for which the values for the IC50 in test [1], in test [2] and in test [3] were 0.088 µM, 0.573 µM and 3.1 µM, respectively.

As to `COC[C@H]1OC(=O)/C(=C/N(CCC#N)Cc2ccccc2)C2=C(O)C(=O)C3=C([C@H](OC(C)=O)C[C@]4(C)[C@@H](O)CC[C@@H]34)[C@]21C`, the IC50 was 0.444 µM in test [1], 0.144 µM in test [2] and > 1.69 µM in test [3].

For the compound `COC[C@H]1OC(=O)/C(=C/N(CCN(C)C)Cc2ccccc2)C2=C(O)C(=O)C3=C([C@H](OC(C)=O)C[C@]4(C)[C@@H](O)CC[C@@H]34)[C@]21C`, the values for the half-maximal inhibitory concentration (IC50) in test [1], in test [2] and in test [3] were 0.066 µM, 1.43 µM and 5.6 µM, respectively.

For `COC[C@H]1OC(=O)/C(=C/N2CCCC2)C2=C(O)C(=O)C3=C([C@H](OC(C)=O)C[C@]4(C)[C@@H](O)CC[C@@H]34)[C@]21C`, the half-maximal inhibitory concentration (IC50) was 0.496 µM in test [1], 0.257 µM in test [2] and > 20 µM in test [3].

For the compound `COC[C@H]1OC(=O)/C(=C/N(C)CCCN2CCN(C)CC2)C2=C(O)C(=O)C3=C([C@H](OC(C)=O)C[C@]4(C)[C@@H](O)CC[C@@H]34)[C@]21C`, the IC50 is 0.01 µM in test [1], 0.465 µM in test [2] and 2.33 µM in test [3].

Regarding `COC[C@H]1OC(=O)/C(=C/N(C)CCCN2CCOCC2)C2=C(O)C(=O)C3=C([C@H](OC(C)=O)C[C@]4(C)[C@@H](O)CC[C@@H]34)[C@]21C`, the half-maximal inhibitory concentration (IC50) was 0.024 µM in test [1], 0.595 µM in test [2] and 2.29 µM in test [3].

In the case of `CCN(/C=C1/C(=O)O[C@H](COC)[C@@]2(C)C1=C(O)C(=O)C1=C2[C@H](O)C[C@]2(C)[C@@H](O)CC[C@@H]12)CC`, the results for the half-inhibitory concentration (IC50) in test [1], in test [2] and in test [3] were 7.85 µM, 0.71 µM and > 20 µM, respectively.

Regarding `CCN(CC)CCN(C)/C=C1/C(=O)O[C@H](COC)[C@@]2(C)C1=C(O)C(=O)C1=C2[C@H](OC(C)=O)C[C@]2(C)[C@@H](O)CC[C@@H]12`, the values for the IC50 in test [1], in test [2] and in test [3] were 0.05 µM, 2.59 µM and 0.767 µM, respectively.

As for `COC[C@H]1OC(=O)/C(=C/N2CCC(c3ccccc3)CC2)C2=C(O)C(=O)C3=C([C@H](OC(C)=O)C[C@]4(C)[C@@H](O)CC[C@@H]34)[C@]21C`, the values for the IC50 in test [1], in test [2] and in test [3] were 0.172 µM, 1.52 µM and 2.45 µM, respectively.

As to `COC[C@H]1OC(=O)/C(=C/N(C)CCCN(C)C)C2=C(O)C(=O)C3=C([C@H](O)C[C@]4(C)[C@@H](O)CC[C@@H]34)[C@]21C`, the figures for the IC50 in test [1], in test [2] and in test [3] were 0.638 µM, 2.34 µM and > 20 µM, respectively.

Consider `COC[C@H]1OC(=O)/C(=C/N2CCN(Cc3ccccc3)CC2)C2=C(O)C(=O)C3=C([C@H](OC(C)=O)C[C@]4(C)[C@@H](O)CC[C@@H]34)[C@]21C`, for which the figures for the concentration for half-maximal inhibition (IC50) in test [1], in test [2] and in test [3] were 0.087 µM, 1.65 µM and 0.89 µM, respectively.

With `COC[C@H]1OC(=O)/C(=C/N2CCOCC2)C2=C(O)C(=O)C3=C([C@H](OC(C)=O)C[C@]4(C)[C@@H](O)CC[C@@H]34)[C@]21C`, the results for the half-inhibitory concentration (IC50) in test [1], in test [2] and in test [3] were 0.037 µM, 0.966 µM and 0.831 µM, respectively.

With `CCCCN(C)/C=C1/C(=O)O[C@H](COC)[C@@]2(C)C1=C(O)C(=O)C1=C2[C@H](OC(C)=O)C[C@]2(C)[C@@H](O)CC[C@@H]12`, the 50% inhibitory concentration (IC50) in test [1] is 0.635 µM; in test [2], 0.203 µM; in test [3] it was 8.7 µM.

As to `COC[C@H]1OC(=O)/C(=C/N2CCC(C(=O)OC)CC2)C2=C(O)C(=O)C3=C([C@H](OC(C)=O)C[C@]4(C)[C@@H](O)CC[C@@H]34)[C@]21C`, the half-inhibitory concentration (IC50) in test [1] amounted to 0.031 µM; in test [2], 0.506 µM; in test [3], 1.69 µM.

Consider `COC[C@H]1OC(=O)/C(=C/N2CCN(C3CCCCC3)CC2)C2=C(O)C(=O)C3=C([C@H](OC(C)=O)C[C@]4(C)[C@@H](O)CC[C@@H]34)[C@]21C`, for which the figures for the IC50 in test [1], in test [2] and in test [3] were 0.043 µM, 1.47 µM and 0.82 µM, respectively.

For the compound `COC[C@H]1OC(=O)/C(=C/N(C)CCCN2CCN(c3ccc(OC)cc3)CC2)C2=C(O)C(=O)C3=C([C@H](OC(C)=O)C[C@]4(C)[C@@H](O)CC[C@@H]34)[C@]21C`, the IC50 in test [1] amounted to 0.015 µM; in test [2] it was 0.62 µM; in test [3] it was 1.35 µM.

For the compound `COC[C@H]1OC(=O)/C(=C/N(C)CC(=O)OC(C)(C)C)C2=C(O)C(=O)C3=C([C@H](OC(C)=O)C[C@]4(C)[C@@H](O)CC[C@@H]34)[C@]21C`, the IC50 in test [1] came to 1.58 µM; in test [2], 0.174 µM; in test [3], 13.9 µM.

With `COC[C@H]1OC(=O)/C(=C/NC(C)(C)C)C2=C(O)C(=O)C3=C([C@H](OC(C)=O)C[C@]4(C)[C@@H](O)CC[C@@H]34)[C@]21C`, the IC50 in test [1] is > 10 µM; in test [2], 40.7 µM; in test [3] it was > 20 µM.

Regarding `COC[C@H]1OC(=O)/C(=C/N(C)C(C)(C)C)C2=C(O)C(=O)C3=C([C@H](OC(C)=O)C[C@]4(C)[C@@H](O)CC[C@@H]34)[C@]21C`, the IC50 in test [1] came to 0.44 µM; in test [2], 0.189 µM; in test [3], 6.5 µM.

Regarding `COC[C@H]1OC(=O)/C(=C/N2CCC(N3CCCCC3)CC2)C2=C(O)C(=O)C3=C([C@H](OC(C)=O)C[C@]4(C)[C@@H](O)CC[C@@H]34)[C@]21C`, the concentration for half-maximal inhibition (IC50) was determined as 0.063 µM in test [1], 1.5 µM in test [2] and 0.568 µM in test [3].

For `COC[C@H]1OC(=O)/C(=C/N(CCCN(C)C)C(C)(C)C)C2=C(O)C(=O)C3=C([C@H](OC(C)=O)C[C@]4(C)[C@@H](O)CC[C@@H]34)[C@]21C`, the IC50 in test [1] is 0.0096 µM; in test [2], 0.919 µM; in test [3], 0.816 µM.

As to `COC[C@H]1OC(=O)/C(=C/N(C)CCN(C)C)C2=C(O)C(=O)C3=C([C@H](OC(C)=O)C[C@]4(C)[C@@H](O)CC[C@@H]34)[C@]21C`, the half-inhibitory concentration (IC50) in test [1] came to 0.0084 µM; in test [2], 0.751 µM; in test [3] it was 1.47 µM.

In the case of `COC[C@H]1OC(=O)/C(=C/N2CCCCC2)C2=C(O)C(=O)C3=C([C@H](OC(C)=O)C[C@]4(C)[C@@H](O)CC[C@@H]34)[C@]21C`, the results for the IC50 in test [1], in test [2] and in test [3] were 0.104 µM, 1.55 µM and 1.8 µM, respectively.

With `COC[C@H]1OC(=O)/C(=C/N(C)C2CCN(C)C2)C2=C(O)C(=O)C3=C([C@H](OC(C)=O)C[C@]4(C)[C@@H](O)CC[C@@H]34)[C@]21C` (stereo not given in full), the results for the half-maximal inhibitory concentration (IC50) in test [1], in test [2] and in test [3] were 0.127 µM, 1.01 µM and 1.21 µM, respectively.

Consider `CCN(/C=C1/C(=O)O[C@H](COC)[C@@]2(C)C1=C(O)C(=O)C1=C2[C@H](OC(C)=O)C[C@]2(C)[C@@H](O)CC[C@@H]12)CCN(C)C`, for which the IC50 was 0.005 µM in test [1], 1.02 µM in test [2] and 0.878 µM in test [3].
